Laboratory results: ChEMBL document CHEMBL3102763, “Synthesis, radiosynthesis and first in vitro evaluation of novel PET-tracers for the dopamine transporter: [(11)C]IPCIT and [(18)F]FE@IPCIT” (Bioorg Med Chem, 2013)

Experiments:
[1] = target: T1, Sodium-dependent noradrenaline transporter (Homo sapiens, UniProt P23975); experiment: Displacement of [3H][…] from human NET after 2 hrs by liquid scintillation counting analysis
[2] = Lipophilicity, log D of the compound; assay type: physicochemical; settings: octanol/water
In short: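 HPLC method on a short polymeric ODP-50 column, with toluene and triphenylene co-injected as standards of known logD and k'. A linear gradient runs from 10% MeOH/90% 25 mM phosphate buffer to 100% methanol over 9.4 min at 1.5 mL/min.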

[3] = target: T2, Sodium-dependent serotonin transporter (Homo sapiens, UniProt P31645); experiment: Displacement of [3H][…] from human SERT after 2 hrs by liquid scintillation counting analysis
[4] = target: T3, Sodium-dependent dopamine transporter (Homo sapiens, UniProt Q01959); experiment: Displacement of [3H]WIN35428 from human DAT after 2 hrs by liquid scintillation counting analysis
In short: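 Competition binding on human DAT membranes (12.7 µg protein/unit) in 100 mM NaCl, 50 mM Tris-HCl pH 7.4, with [3H]WIN 35,428 added as a 3 nM solution. Nonspecific binding defined with 10 µM GBR 12909. After 2 h incubation, bound label is pelleted at about 40,000g, washed twice with ice-cold buffer and counted by β-scintillation. IC50 and Ki come from competition plots, three assays each in triplicate.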

CES1b/CES1c/CES2 = experiment: Metabolic stability assessed as human CES1b/CES1c/CES2-mediated hydrolysis measuring compound remaining after 60 mins by radio-HPLC analysis; assay type: ADME; settings: human carboxylesterases CES1b, CES1c and CES2, read-out: Stability
In short: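 A 1/1/1 mixture (20 µL) of human CES1b, CES1c and CES2 (each 5 mg/mL) is diluted with 270 µL phosphate buffer pH 7.4. Radiotracer (6 µL) is incubated in it, quenched with MeOH/ACN (10/1) and centrifuged. Supernatants are analysed by radio-HPLC for percent intact tracer.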

[5] = Drug metabolism in human liver microsomes after 1 hr by radio-HPLC analysis relative to control; assay type: ADME; settings: read-out: Drug metabolism
In short: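 Pooled human liver microsomes are preincubated 5 min at 37 °C in pH 7.4 phosphate buffer with an NADPH-generating system. Formulated radiotracer (6 µL) is then added in 300 µL final volume, with ethanol at or below 2%. Incubations are quenched with one volume MeOH/ACN (10/1), vortexed and centrifuged. Supernatants are analysed by radio-HPLC for percent intact tracer.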

[6] = Metabolic stability in human plasma assessed as compound remaining after 1 hr by radio-HPLC analysis; assay type: ADME, cell-free; settings: read-out: Stability
In short: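 Radiotracer (10 µL) incubated in 500 µL pooled Li-heparin human plasma at 37 °C for up to 60 min, with ethanol kept at or below 2% final. Aliquots are quenched with one volume of ice-cold MeOH/ACN (10/1) and centrifuged (23,000g, 4 min, 5 °C). Supernatants are analysed by radio-HPLC for percent […].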

[7] = target: T2, Sodium-dependent serotonin transporter; experiment: Binding affinity to SERT (unknown origin)
In short: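 Human SERT membranes (9 µg protein/unit) in 100 mM NaCl, 50 mM Tris-HCl pH 7.4, with [3H]imipramine as radioligand. Run as the DAT competition assay: 2 h incubation, centrifugation at about 40,000g and β-scintillation counting. IC50 and Ki are derived from competition plots.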

[8] = target: T1, Sodium-dependent noradrenaline transporter; experiment: Binding affinity to NET (unknown origin)
In short: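 Human NET membranes (3 µg protein/unit) in 100 mM NaCl, 50 mM Tris-HCl pH 7.4, with [3H]nisoxetine as radioligand. Run as the DAT competition assay: 2 h incubation, centrifugation at about 40,000g and β-scintillation counting. IC50 and Ki are derived from competition plots.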

[9] = target: T3, Sodium-dependent dopamine transporter; experiment: Binding affinity to DAT (unknown origin)
In short: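 Competition binding on human DAT-expressing membranes (12.7 µg protein/unit) in 50 mM Tris-HCl, 100 mM NaCl, pH 7.4. The radioligand was ³H-WIN 35,428, added from a 3 nM solution. Non-specific binding was defined with 10 µM GBR 12909. After 2 h incubation, membranes were pelleted at about 40,000g and washed with ice-cold buffer, then counted by β-scintillation. IC50/Ki came from competition plots: three assays, each in triplicate.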

Homo sapiens [10] = organism: Homo sapiens; experiment: Selectivity ratio of Ki for human NET to Ki for human DAT
In short: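 Ratio of Ki values from competition binding on human NET membranes ([3H]nisoxetine) and human DAT membranes ([3H]WIN 35,428). Both were measured in 100 mM NaCl, 50 mM Tris-HCl pH 7.4 with 2 h incubation and scintillation counting.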

Homo sapiens [11] = organism: Homo sapiens; experiment: Selectivity ratio of Ki for human SERT to Ki for human DAT
In short: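 Ratio of Ki values from competition binding on human SERT membranes ([3H]imipramine) and human DAT membranes ([3H]WIN 35,428). Both were measured in 100 mM NaCl, 50 mM Tris-HCl pH 7.4 with 2 h incubation and scintillation counting.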

T2 sequence (P31645 whole entry): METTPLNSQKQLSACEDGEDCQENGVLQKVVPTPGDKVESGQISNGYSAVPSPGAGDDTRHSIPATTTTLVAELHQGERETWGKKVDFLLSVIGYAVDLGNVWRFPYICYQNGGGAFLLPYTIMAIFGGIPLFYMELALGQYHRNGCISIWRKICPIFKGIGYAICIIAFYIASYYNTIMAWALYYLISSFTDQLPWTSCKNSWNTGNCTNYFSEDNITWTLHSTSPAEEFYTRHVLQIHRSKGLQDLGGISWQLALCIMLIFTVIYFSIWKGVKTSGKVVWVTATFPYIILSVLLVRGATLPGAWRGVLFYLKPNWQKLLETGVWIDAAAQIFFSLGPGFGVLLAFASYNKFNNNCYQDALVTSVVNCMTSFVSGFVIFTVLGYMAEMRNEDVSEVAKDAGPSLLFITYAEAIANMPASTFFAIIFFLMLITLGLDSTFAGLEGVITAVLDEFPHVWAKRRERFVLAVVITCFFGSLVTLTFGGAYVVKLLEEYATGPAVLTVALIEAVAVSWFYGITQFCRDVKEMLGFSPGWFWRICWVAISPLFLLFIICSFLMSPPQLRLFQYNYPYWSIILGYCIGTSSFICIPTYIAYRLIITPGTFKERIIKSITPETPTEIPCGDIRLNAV
T1 sequence (P23975 whole entry): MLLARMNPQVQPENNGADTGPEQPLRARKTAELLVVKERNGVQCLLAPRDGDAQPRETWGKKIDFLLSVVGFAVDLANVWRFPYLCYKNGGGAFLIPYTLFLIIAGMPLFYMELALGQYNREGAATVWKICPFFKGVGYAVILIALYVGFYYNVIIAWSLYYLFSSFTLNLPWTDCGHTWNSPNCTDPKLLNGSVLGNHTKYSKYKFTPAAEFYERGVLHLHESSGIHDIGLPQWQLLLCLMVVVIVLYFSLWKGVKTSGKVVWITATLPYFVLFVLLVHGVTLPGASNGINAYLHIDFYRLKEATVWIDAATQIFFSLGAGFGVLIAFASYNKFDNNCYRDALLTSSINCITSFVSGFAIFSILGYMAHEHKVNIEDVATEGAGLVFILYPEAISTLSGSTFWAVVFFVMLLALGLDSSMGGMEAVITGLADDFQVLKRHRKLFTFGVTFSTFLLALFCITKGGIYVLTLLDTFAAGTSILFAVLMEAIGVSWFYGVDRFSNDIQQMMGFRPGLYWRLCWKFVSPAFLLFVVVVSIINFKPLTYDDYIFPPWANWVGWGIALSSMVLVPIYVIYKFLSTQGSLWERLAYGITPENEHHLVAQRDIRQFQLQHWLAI
T3 sequence (Q01959 whole entry): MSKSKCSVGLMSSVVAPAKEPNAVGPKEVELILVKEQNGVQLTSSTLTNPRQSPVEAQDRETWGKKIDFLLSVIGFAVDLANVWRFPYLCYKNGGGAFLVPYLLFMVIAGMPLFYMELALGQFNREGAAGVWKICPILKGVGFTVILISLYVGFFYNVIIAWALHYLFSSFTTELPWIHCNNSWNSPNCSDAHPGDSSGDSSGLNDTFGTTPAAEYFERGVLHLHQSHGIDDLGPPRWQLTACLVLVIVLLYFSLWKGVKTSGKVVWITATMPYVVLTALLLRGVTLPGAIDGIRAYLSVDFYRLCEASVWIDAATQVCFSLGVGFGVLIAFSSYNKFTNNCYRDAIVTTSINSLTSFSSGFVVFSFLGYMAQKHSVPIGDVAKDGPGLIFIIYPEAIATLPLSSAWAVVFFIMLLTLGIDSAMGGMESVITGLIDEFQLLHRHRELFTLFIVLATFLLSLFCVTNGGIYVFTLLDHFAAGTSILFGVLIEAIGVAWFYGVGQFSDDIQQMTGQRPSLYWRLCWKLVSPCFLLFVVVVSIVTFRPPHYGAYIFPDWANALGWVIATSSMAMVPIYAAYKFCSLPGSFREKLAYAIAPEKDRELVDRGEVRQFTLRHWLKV

| Compound | Ki [1] [nM] | logD [2] | Ki [3] [nM] | Ki [4] [nM] | remaining at 1 h (CES1b/CES1c/CES2) [%] | metabolised at 1 h [5] [%] | remaining at 1 h [6] [%] | Ki [7] [nM] | Ki [8] [nM] | Ki [9] [nM] | Ratio Ki (Homo sapiens [10]) | Ratio Ki (Homo sapiens [11]) |
| --- | --- | --- | --- | --- | --- | --- | --- | --- | --- | --- | --- | --- |
| O=C(O)[C@H]1[C@@H](c2ccc(I)cc2)C[C@@H]2CC[C@H]1N2C/C=C/I | 785 | 0.8 | 71.4 | 37 | – | – | – | – | – | – | – | – |
| O=C(OCC[18F])[C@H]1[C@@H](c2ccc(I)cc2)C[C@@H]2CC[C@H]1N2C/C=C/I | – | – | – | – | 92 | 71.6 | 100 | – | – | – | – | – |
| COC(=O)[C@H]1[C@@H](c2ccc(C)cc2)C[C@@H]2CC[C@H]1N2C/C=C/I | – | – | – | – | – | – | – | 500 | > 1000 | – | – | – |
| COC(=O)[C@H]1[C@@H](c2ccc(I)cc2)C[C@@H]2CC[C@H]1N2C | – | – | – | – | – | – | – | 29.2 | 32.8 | 6.34 | – | – |
| COC(=O)[C@H]1[C@@H](c2ccc(I)cc2)C[C@@H]2CC[C@H]1N2C/C=C/I | 20 | 5.29 | 1.5 | 1.72 | 92 | 46.4 | 100 | – | – | – | 11 | – |
| O=C(OCCF)[C@H]1[C@@H](c2ccc(I)cc2)C[C@@H]2CC[C@H]1N2C/C=C/I | 153 | 5.39 | 2.4 | 1.33 | – | – | – | – | – | – | 115 | 1.8 |
